These results are taken from PubChem BioAssay AID652279 (Broad Institute, 2013).

This assay relates to T. cruzi CAI/72 in J774 macrophages, trypomastigote emergence, microscopy. The experiment in a line: intracellular T. cruzi relapse after drug removal – imaging, CAI/72 strain, J774 macrophages, dry powder, mechanism study, late-stage follow-up (AID 652279). The note with it: hits give high values. The method, boiled down:
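System: Irradiated (9000 rad) J774 macrophages infected with T. cruzi CAI/72; buffer or medium: RPMI-1640, 5% FCS; incubation: 1 or 3 weeks dosing, then 31 or 17 days washout; signal: daily light-microscopy check for trypomastigote emergence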

Take `CC(C)N1C[C@@H](CN(C)Cc2ccc(Cl)c(Cl)c2)Oc2c(NC(=O)c3ccncc3)cccc2C1=O`: the slope of emergence day vs concentration is 6.07. Turning to `CC(C)N1C[C@@H](CN(C)Cc2ccc(Cl)cc2)Oc2c(NC(=O)c3ccncc3)cccc2C1=O`, the slope of emergence day vs concentration is 2.21. With `CC(C)N1C[C@@H](CN(C)Cc2ccc(Oc3ccccc3)cc2)Oc2c(NC(=O)c3ccncc3)cccc2C1=O`, the slope of emergence day vs concentration is 5.84. Turning to `CC(C)N1C[C@@H](CN(C)Cc2ccc(Cl)cc2)Oc2c(NC(=O)c3ccncc3)cc(F)cc2C1=O`, the slope of emergence day vs concentration was 2.15. With `CN(C)CC#Cc1cccc(-c2nc(C(=O)N[C@@H]3CCN(Cc4ccccc4)C3)cc3c2[C@@H](CCO)N(S(=O)C(C)(C)C)C3)c1` (stereo partly specified), the slope of emergence day vs concentration was 2.02. Turning to `CC(C)N1C[C@@H](CN(C)CCc2ccc(Cl)c(Cl)c2)Oc2c(NC(=O)c3ccncc3)cccc2C1=O`, the slope of emergence day vs concentration was 6.4.

Regarding `CC(C)N1C[C@H](CN(C)Cc2ccc(Cl)cc2)Oc2c(NC(=O)c3ccncc3)cccc2C1=O`, the slope of emergence day vs concentration is 2.02. Take `CC(C)N1C[C@@H](CN(C)CCc2ccc(Cl)cc2)Oc2c(NC(=O)c3ccncc3)cccc2C1=O`: the slope of emergence day vs concentration is 6.07. `CC(C)N1C[C@@H](CN(C)Cc2ccc(Cl)cc2)Oc2c(C(=O)Nc3ccncc3)cccc2C1=O`: the slope of emergence day vs concentration was 4.59.

Take `CN(C)C(=O)c1cccc(-c2ccc([C@H]3[C@H](CO)N4CCCCN(C(=O)C5CCC5)C[C@@H]34)cc2)c1`: the slope of emergence day vs concentration was 1.4. For the compound `CN(C)CC#Cc1cccc(-c2nc(C(=O)NCc3ccc4c(c3)OCO4)cc3c2[C@@H](CCO)N(S(=O)C(C)(C)C)C3)c1` (stereo partly specified), the slope of emergence day vs concentration was 4.35.
